Compound activity: PubChem, Sanford-Burnham Center for Chemical Genomics
bIAP inh: blocks bovine intestinal alkaline phosphatase activity; inhibition, % at 20 µM; 190,000 tested, under 10 active; purified bovine IAP, CDP-star luminescence, 30 min;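 active = over 50% inhibition of intestinal alkaline phosphatase at 20 µM in the single-dose screen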
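Assay system – bovine IAP enzyme · Quantity – bovine IAP at 1/65,000,000 final dilution · Detection – CDP-star luminescence signal · Times – 30 min reaction at room temperature · Also added – CDP-star substrate at 30 µM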
hIAP inh: human IAP inhibition. P09923. purified IAP, CDP-Star luminescence, 30 min. inhibition, % at 10 µM. 0.12% of 330,000 active. AID 2544;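 active = inhibition reaching a set limit with compound at 10 µM in the primary screen, cut at about 35% in these data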
Target sequence (P09923 whole entry, looked up): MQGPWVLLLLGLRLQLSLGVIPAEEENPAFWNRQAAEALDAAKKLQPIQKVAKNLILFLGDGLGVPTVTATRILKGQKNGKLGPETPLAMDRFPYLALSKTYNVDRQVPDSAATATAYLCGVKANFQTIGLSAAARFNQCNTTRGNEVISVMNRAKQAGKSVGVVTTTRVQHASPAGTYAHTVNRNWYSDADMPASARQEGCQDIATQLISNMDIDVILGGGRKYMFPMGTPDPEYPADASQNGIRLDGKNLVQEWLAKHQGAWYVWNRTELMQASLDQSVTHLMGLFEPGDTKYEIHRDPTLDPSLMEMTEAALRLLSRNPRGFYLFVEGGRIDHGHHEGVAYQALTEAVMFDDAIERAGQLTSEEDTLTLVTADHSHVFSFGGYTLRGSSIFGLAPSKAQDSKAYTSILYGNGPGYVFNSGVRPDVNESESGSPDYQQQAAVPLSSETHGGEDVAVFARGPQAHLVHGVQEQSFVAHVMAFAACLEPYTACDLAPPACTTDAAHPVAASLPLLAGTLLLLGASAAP
mIAP inh: mouse IAP inhibition | 0.2% of 330,000 active | purified mouse IAP, CDP-Star luminescence, 30 min | inhibition, % at 10 µM;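 active = inhibition of at least 40% at 10 µM in the primary screen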
hIAP act: increases human intestinal alkaline phosphatase activity; P09923; purified human IAP, CDP-Star luminescence, 30 min; active compounds read high; 1 = vehicle-only enzyme, 0 = enzyme-free background; activation factor at 10 µM; 0.16% of 330,000 active; AID 2524;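 active = activation factor of the enzyme at least 2-fold when tested at 20 µM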
bIAP activator: intestinal alkaline phosphatase (bovine) activation. purified bovine IAP, CDP-star luminescence, 30 min; active compounds read high; fold of DMSO-control signal, blank-subtracted. 0.17% of 200,000 active. activation factor at 20 µM;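 active = activation factor of 2 or more at 20 µM, a signal rise over negative controls twice the positive control's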
mIAP act: mouse IAP activation; activation factor at 10 µM; 0.24% of 330,000 active; muIAP, CDP-Star luminescence, 30 min; active compounds read high; 1 = vehicle-only enzyme signal, 0 = enzyme-free wells;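 active = activation factor of at least 2 at 20 µM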
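also added = chemiluminescent substrate CDP-Star | test system = mouse IAP enzyme | signal = chemiluminescence readout | compound = DMSO-dissolved test compounds | incubation = 30 min at room temperature | benchmarks = DMSO wells, no-enzyme wells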
Large screens that a line does not name were inactive. Shown are actives, neighbours in structure and some others; about 0.79% of the full set was active somewhere.

COc1ccc(Cl)cc1NC(=S)NCCSc1ccc(C)cc1	mIAP act 2.6
CCN(CC)CCn1c(=N)n(CC(=O)c2ccc(C)cc2)c2ccccc21	mIAP inh 40.9 (no result: bIAP inh, bIAP activator)
S=C(Nc1ccc(Cl)c(Cl)c1)NC1CCN(Cc2ccccc2)CC1	mIAP act 2.15
Cc1cccc(C)c1NC(=O)NC1CC2CCC(C1)N2Cc1cccs1 (stereo not drawn)	none
COCCN1CCN(C(=O)C2CCC(=O)N(CCCc3ccccc3)C2)CC1 (stereo not drawn)	none (no result: bIAP inh, bIAP activator)
S=C(NCC1CCCCC1)Nc1cccnc1	none
Cc1cc(CNC(=O)c2cc(COc3ccc(F)c(F)c3)on2)nn1C	none (no result: bIAP inh, bIAP activator)
NS(=O)(=O)c1ccc2c(c1)C1C=CCC1C(C1CC=CCC1)N2 (stereo not drawn)	mIAP inh 56.4
CC(=O)N1CCc2cc(S(=O)(=O)NC(C(=O)Nc3ccc4c(c3)OCCO4)C(C)C)ccc21 (stereo not drawn)	none
O=C1C2C3C=CC(C3)C2C(=O)N1c1cccc(-c2nc3ccccc3o2)c1 (stereo not drawn)	bIAP activator 3.9
Fc1cc(Br)ccc1NC(=S)NCCc1ccccc1	mIAP act 2.19
CCn1ncc(/C=N\NC(=O)c2ccc3c(c2)c(C)c(C)n3Cc2ccccc2)c1C	bIAP activator 4.5, mIAP act 3.4
O=C1C[C@@H](c2ccccc2)Oc2cc(O)cc(O)c21	none (no result: bIAP inh, bIAP activator)
CN(C)c1nc(C(=O)OCCO)nc(N(C)C)n1	none
O=C(NC1CC2CCC(C1)N2Cc1nnnn1Cc1ccco1)NC12CC3CC(CC(C3)C1)C2 (stereo not drawn)	bIAP activator 3.4
CC(C)(C)c1ccc(NC(=O)Nc2ccc(F)cc2)cc1	mIAP act 2.19
Cc1cccc(NC(=O)C2C(c3ccccc3)C2(Cl)Cl)c1 (stereo not drawn)	mIAP act 2.47
CC(C)NC(=O)N(C)C[C@H]1Oc2ccc(NC(=O)Nc3ccc(C(F)(F)F)cc3)cc2C(=O)N([C@H](C)CO)C[C@@H]1C	mIAP act 2.39 (no result: bIAP inh, bIAP activator)
CCCN(CCC)C(=O)CSc1nc2n[nH]c(C)c2c(=N)n1-c1ccc(OCC)cc1	bIAP activator 2.1
CCn1nc(C)c(/C=N/NC(=O)c2ccc3c(c2)c(C)c(C)n3Cc2ccccc2)c1C	bIAP activator 7, mIAP act 4.26
COc1cc(OC)c(S(=O)(=O)N2CCN(C(=O)c3ccccc3F)CC2)cc1NC(C)=O	none
CCC(=O)Nc1cccc(-c2nnc(-c3cccc(NC(=O)CC)c3)o2)c1	mIAP inh 43.9
O=C(CSCc1ccco1)c1ccc(Cl)s1	mIAP inh 45
Cc1cccc(NC(=S)NC2CC3CCCC(C2)N3Cc2cccs2)c1C (stereo not drawn)	mIAP act 2.31
CCc1ccc(OCC(=O)NC(C)(C)C)cc1	none
CC(C)N=c1cc2n(-c3ccc(Cl)cc3)c3ccccc3nc-2cc1Nc1ccc(Cl)cc1	hIAP inh 38.8 (no result: bIAP inh, bIAP activator)
Cc1ccc(NC(=O)NCCCc2ccccc2)cc1	mIAP act 2.17
CC(=O)Nc1ccc(NC(=O)Nc2ccc3c(c2)N(C)C(=O)CS3)cc1	none
Cc1cc(NC(=O)c2ccc(N3C(=O)CCC3=O)cc2)no1	none
c1ccc2c(c1)CCN(c1ncnc3c1[nH]c1ccccc13)C2	bIAP activator 2.1
CCn1ncc(/C=N/NC(=O)c2ccc3c(c2)OCO3)c1C	none
COc1ccc(CN(CC(=O)NC2CCCC2)C(=O)CCC(=O)Nc2nc(C)cs2)cc1	none (no result: bIAP inh, bIAP activator)
O=C(CCNS(=O)(=O)c1ccc2[nH]c(=O)oc2c1)NCc1ccccc1	none (no result: bIAP inh, bIAP activator)
Cc1cccc(NC(=S)NC(NC(=O)c2ccco2)C(Cl)(Cl)Cl)c1 (stereo not drawn)	mIAP act 2.04
O=C(Oc1c(Br)cc([N+](=O)[O-])cc1Br)c1cccnc1	hIAP act 2.33
Cc1ccccc1N(CC(=O)N/N=C/c1ccc(N(C)C)cc1)C(=O)c1ccccc1	none
COc1ccc(-c2nn(-c3ccccc3)cc2C(=O)NCCCn2ccnc2)cc1	bIAP activator 2.3
CC(C)c1ccc(C(C)NC(=S)NC2CCCCC2)cc1 (stereo not drawn)	mIAP act 2.16 (no result: bIAP inh, bIAP activator)
Cn1ncc2c(NNC(=O)c3ccc(O)cc3)ncnc21	none
Cc1ccsc1-c1nc(CN2CCN(C)C(=O)[C@@H]2C)c(C)o1	none
O=C(Oc1ccccc1C(=O)N1CCOCC1)c1ccc(F)cc1	none (no result: bIAP inh, bIAP activator)
CCCn1c(N)c(C(c2ccc(OC)cc2)N2CCN(c3ccccc3)CC2)c(=O)[nH]c1=O (stereo not drawn)	bIAP activator 2.6
Nc1ncc2c(n1)-c1ccccc1CC2	none
O=C(/C=C/c1ccc([N+](=O)[O-])cc1)NCc1cccs1	bIAP activator 4.9
CCOC(=O)CSc1n[nH]c(-c2ccco2)n1	none
CC1CCCCC1NC(=S)Nc1ccc(SC(F)F)cc1 (stereo not drawn)	mIAP act 3.27
C/C=C(\C)C(=O)NCCN1C2=NC[C@@H](Cc3ccccc3)N2C[C@@H]1Cc1ccc(OC)cc1	none (no result: bIAP inh, bIAP activator)
CS(=O)(=O)N1CCN(c2ccc(C(=O)NC34CC5CC(CC(C5)C3)C4)cc2[N+](=O)[O-])CC1	none
OCCN1CCN(CC(O)COc2ccc3ccccc3c2)CC1 (stereo not drawn)	bIAP activator 2.9
COc1cc(C)nc(Oc2ccc(OCc3ccccc3)nn2)n1	none
COc1ccc(OC)c(C(=O)NC(CC(N)=O)c2ccc(NCc3ccccn3)c([N+](=O)[O-])c2)c1 (stereo not drawn)	none (no result: bIAP inh, bIAP activator)
CC1Cn2c(nnc2-c2ccc(F)cc2)S1 (stereo not drawn)	none
CC(C)c1ccc(OCC(=O)NNC(=S)NC(=O)C2CC2)cc1	none (no result: bIAP inh, bIAP activator)
S=C(NCc1ccccc1)Nc1ccc(Cl)cc1	none
COC(=O)c1cccc(NC(=O)Nc2ccc(Cl)c(Cl)c2)c1	mIAP act 3
O=C(NCc1ccccc1)c1nc2c(nnn2Cc2cccc(Cl)c2)c(=O)[nH]1	bIAP activator 2.2
Cc1ccc(C(=O)C(NC(=O)c2ccco2)Nc2sc3c(c2C(N)=O)CCCC3)cc1 (stereo not drawn)	bIAP activator 3.6
Cc1ccccc1-c1nsc(SCC(=O)Nc2ccc3c(c2)OCO3)n1	none
Cc1ccc(/C=C2\SC(=S)N(C3CCS(=O)(=O)C3)C2=O)cc1 (stereo not drawn)	none
O=C(Nc1cc(Cl)cc(Cl)c1)C1CCC(=O)N1Cc1ccccc1Cl (stereo not drawn)	mIAP act 2
C=C(C)c1ccc(C(C)(C)NC(=O)N(Cc2ccccc2)Cc2ccco2)cc1	none
Cc1ccc(N2C(=O)CS/C2=C(\C(Cl)=C(Cl)Cl)[N+](=O)[O-])cc1	mIAP inh 41.9
S=C(NCCCc1ccccc1)Nc1ccccc1Cl	mIAP act 2.63
CCc1ccc(C(=O)N2CCN(c3ccc(F)cc3)CC2)s1	none
